SMILES strings stand for the structures. pEC50: −log10 of the molar value.

Consider 14 compounds from ChEMBL document CHEMBL4138227, “Identification of an oxime-containing C-glucosylarene as a potential inhibitor of sodium-dependent glucose co-transporter 2” (Eur J Med Chem, 2018).

The target of data set [1] is T1, Sodium/glucose cotransporter 2 (Homo sapiens, UniProt P31639).
T1 sequence (P31639 whole entry): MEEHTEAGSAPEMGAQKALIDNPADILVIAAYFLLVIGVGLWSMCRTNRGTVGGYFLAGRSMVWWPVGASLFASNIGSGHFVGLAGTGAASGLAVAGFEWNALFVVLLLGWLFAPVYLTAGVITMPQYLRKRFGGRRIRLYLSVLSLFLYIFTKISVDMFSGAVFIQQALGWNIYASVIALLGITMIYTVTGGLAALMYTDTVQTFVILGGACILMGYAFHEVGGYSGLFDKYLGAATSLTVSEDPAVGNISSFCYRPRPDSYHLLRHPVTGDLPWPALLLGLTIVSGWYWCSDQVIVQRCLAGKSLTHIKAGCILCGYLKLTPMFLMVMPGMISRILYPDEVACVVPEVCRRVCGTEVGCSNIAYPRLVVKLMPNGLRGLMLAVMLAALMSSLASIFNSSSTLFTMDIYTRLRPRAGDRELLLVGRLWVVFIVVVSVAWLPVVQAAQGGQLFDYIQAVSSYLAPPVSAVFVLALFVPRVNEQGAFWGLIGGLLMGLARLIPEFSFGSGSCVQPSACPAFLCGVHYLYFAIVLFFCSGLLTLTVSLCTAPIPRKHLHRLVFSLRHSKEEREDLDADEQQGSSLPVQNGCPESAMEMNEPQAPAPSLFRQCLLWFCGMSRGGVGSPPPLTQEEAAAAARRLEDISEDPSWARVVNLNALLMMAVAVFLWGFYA
Nature of the data set: Inhibition of human SGLT2 expressed in CHO cells assessed as reduction in [14C]AMG uptake after 1 hr by microbeta counting method. Format: cell-based. In short, it runs like this:
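CHO cells stably expressing human SGLT2 (or SGLT1); inhibition of sodium-dependent uptake of [14C]α-methyl-D-glucopyranoside measured; EC50 from at least two independent experiments, each in triplicate.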

Data set [2] can be described thus: Volume of distribution at steady state in Sprague-Dawley rat at 1 mg/kg, iv. The format is ADME, organism-based. Particulars: in vivo, read-out: Vdss.
A short description of data set [3]: AUC (0 to infinity) in Sprague-Dawley rat at 1 mg/kg, iv. The following applies: in vivo. Format: ADME, organism-based. The arrangement: dose 1 mg/kg, time infinity, route intravenous. In outline: (§1)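 Rats got a single intravenous or oral dose, with 3 animals per route. Pharmacokinetic parameters were derived, including T1/2, clearance, Vss, Cmax, Tmax, AUC(0-inf) and oral bioavailability (F).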

The nature of data set [4]: Clearance in Sprague-Dawley rat at 1 mg/kg, iv. Particulars: in vivo. Format: ADME, organism-based.
A short description of data set [5]: Tmax in Sprague-Dawley rat at 1 mg/kg, po. Particulars: in vivo. Format: ADME, organism-based.
Data set [6] in a line: Elimination half life in Sprague-Dawley rat at 1 mg/kg, po. Format: ADME, organism-based. Particulars: in vivo, read-out: beta t1/2 (converted).
A short description of data set [7]: Cmax in Sprague-Dawley rat at 1 mg/kg, po. Format: ADME, organism-based. The arrangement: dose 1 mg/kg, route oral. Particulars: in vivo.
Data set [8] in a line: AUC (0 to infinity) in Sprague-Dawley rat at 1 mg/kg, po. Format: ADME, organism-based. The arrangement: dose 1 mg/kg, time infinity, route oral. The following applies: in vivo. In short, it runs like this:
as §1

Data set [9] can be described thus: Oral bioavailability in Sprague-Dawley rat at 1 mg/kg. Format: ADME, organism-based. Particulars: in vivo.
Data set [10] in a line: Elimination half life in Sprague-Dawley rat at 1 mg/kg, iv. The format is ADME, organism-based. Particulars: in vivo, read-out: beta t1/2 (converted).
Data set [11] is described as follows: AUC (0 to infinity) in Sprague-Dawley rat at 0.9 mg/kg, iv. Format: ADME, organism-based. The arrangement: dose 0.9 mg/kg, route intravenous, time infinity. The following applies: in vivo. In short, it runs like this:
as §1

Data set [12] in a line: Elimination half life in Sprague-Dawley rat at 0.9 mg/kg, iv. Format: ADME, organism-based. Particulars: in vivo, read-out: beta t1/2 (converted).
Data set [13] can be described thus: Clearance in Sprague-Dawley rat at 0.9 mg/kg, iv. The format is ADME, organism-based. The following applies: in vivo.
Data set [14] is described as follows: Volume of distribution at steady state in Sprague-Dawley rat at 0.9 mg/kg, iv. The following applies: in vivo, read-out: Vdss. The format is ADME, organism-based.

For orientation: pEC50 means the EC50 on a negative log10 scale, so that one unit is a factor of ten. For `CCOc1ccc(Cc2cc([C@@H]3O[C@H](CNNC(=O)c4ccco4)[C@@H](O)[C@H](O)[C@H]3O)ccc2Cl)cc1`, the pEC50 in [1] is 6.82. Same read-out and setting: the figure for `CCOc1ccc(Cc2cc([C@@H]3O[C@H](CNO)[C@@H](O)[C@H](O)[C@H]3O)ccc2Cl)cc1` is 7.02. Still for that read-out and setting: with `CCOc1ccc(Cc2cc([C@@H]3O[C@H](/C=N/NC4=NCCN4)[C@@H](O)[C@H](O)[C@H]3O)ccc2Cl)cc1` the figure was 6.37. Take `CCOc1ccc(Cc2cc([C@@H]3O[C@H](/C=N/NC(=O)c4ccsc4)[C@@H](O)[C@H](O)[C@H]3O)ccc2Cl)cc1`: the pEC50 in data set [1] was 6.68. The same measure, in the same setting: the figure for `CCOc1ccc(Cc2cc([C@@H]3O[C@H](/C=N/OCCOC)[C@@H](O)[C@H](O)[C@H]3O)ccc2Cl)cc1` is 6.17. The same measure, in the same setting: with `C#CCO/N=C/[C@H]1O[C@@H](c2ccc(Cl)c(Cc3ccc(OCC)cc3)c2)[C@H](O)[C@@H](O)[C@@H]1O` the figure was 6.37.

Regarding `CCOc1ccc(Cc2cc([C@@H]3O[C@H](/C=N/NC(=O)c4ccncc4)[C@@H](O)[C@H](O)[C@H]3O)ccc2Cl)cc1`, the pEC50 in data set [1] was 6.76.

On to `CCOc1ccc(Cc2cc([C@@H]3O[C@H](CNNc4ccc([N+](=O)[O-])cc4)[C@@H](O)[C@H](O)[C@H]3O)ccc2Cl)cc1`, for which, in [1], the pEC50 was 6.68. The same measure, in the same setting: with `CCOc1ccc(Cc2cc([C@@H]3O[C@H](/C=N/NC(=O)c4ccco4)[C@@H](O)[C@H](O)[C@H]3O)ccc2Cl)cc1` the figure was 6.52.

The term AUC(0-inf) denotes the area under the concentration-time curve extrapolated to infinity. Low readings indicate low exposure, high ones high exposure. As usually defined, the clearance is the volume of plasma or blood freed of the substance per unit of time. Read a high clearance as efficient removal. As a reminder, the Tmax is the time from dosing to the highest level. A word on the Cmax: it is the peak of the concentration-time curve. By bioavailability is commonly meant the share of a dose that reaches the circulation, judged against a reference dose that is usually intravenous. Turning to `CCOc1ccc(Cc2cc([C@@H]3O[C@H](/C=N/OC)[C@@H](O)[C@H](O)[C@H]3O)ccc2Cl)cc1`, in data set [1], the pEC50 was 7.04. Besides, in [2], the Vd turned out to be 2.9 L/kg. Also, the AUC(0-inf) in data set [3] worked out at 1320 ng·h/mL; in data set [8] it was 540 ng·h/mL. In [4], this compound registered a clearance of 12.6 mL/min/kg. Further, the Tmax in data set [5] was 1 h. Besides, the half-life in data set [6] is 2.5 h; in data set [10], 3 h. The same compound registered a peak concentration (Cmax) in data set [7] of 116 ng/mL. In [9], the bioavailability amounted to 40.5%. For the compound `CCO/N=C/[C@H]1O[C@@H](c2ccc(Cl)c(Cc3ccc(OCC)cc3)c2)[C@H](O)[C@@H](O)[C@@H]1O`, the pEC50 in data set [1] was 6.47. Same read-out and setting: the figure for `CCOc1ccc(Cc2cc([C@@H]3O[C@H](/C=N/NCc4ccccc4)[C@@H](O)[C@H](O)[C@H]3O)ccc2Cl)cc1` is 7.42. As to `CCOc1ccc(Cc2cc([C@@H]3O[C@H](/C=N/NC(=O)c4ccccc4)[C@@H](O)[C@H](O)[C@H]3O)ccc2Cl)cc1`, in data set [1], the pEC50 is 6.89. In [11], this compound displayed an AUC(0-inf) of 206 ng·h/mL. For the same compound, the half-life in data set [12] is 0.36 h. The compound also registered a clearance in [13] of 75.7 mL/min/kg. In data set [14], the Vd was 1.4 L/kg. Turning to `CCOc1ccc(Cc2cc([C@@H]3O[C@H](/C=N/Nc4ccccc4[N+](=O)[O-])[C@@H](O)[C@H](O)[C@H]3O)ccc2Cl)cc1`, the pEC50 in data set [1] is 6.34.
